Laboratory results as given in ChEMBL document CHEMBL4130346, “New quinoline-arylamidine hybrids: Synthesis, DNA/RNA binding and antitumor activity” (Eur J Med Chem, 2017).
≈ marks a conversion by molar mass, not a printed value. Calls of active or inactive are those of the source. The rule behind the calls is not given here.

Columns and labels:
Calf thymus DNA [1] = assay: Binding affinity to calf thymus DNA minor groove at 0.1, 0.3, 0.5, 0.7 compound to ds-polynucleotide ratio by CD-spectrophotometric method; format: nucleic-acid assay; details: Bos taurus
How it was run: (§1)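 Induced CD spectra were recorded in 1 cm quartz cuvettes in Na cacodylate buffer (I = 0.05 mol dm-3, pH 7.0) with ct-DNA or polyA-polyU. Compound was added at r = [compound]/[polynucleotide] = 0.1, 0.3, 0.5 and 0.7. The CD signal was followed as a function of r.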

K562 [2] = assay: Growth inhibition of human K562 cells after 72 hrs by MTT assay; format: functional; details: K562, 72 h
How it was run: (§2)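 Leukemia cells (1x10^5 cells/cm3) were exposed to compound for 72 h, then MTT (5 mg/cm3) was added for 4 h. Formazan was dissolved with 10% SDS in 0.01 mol dm-3 HCl and absorbance read at 595 nm. Percent growth was taken versus untreated control minus background. GI50 came from a variable-slope fit, as mean ± SD of three independent experiments in triplicate.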

Caco-2 = assay: Growth inhibition of human Caco2 cells after 72 hrs by MTT assay; format: functional; details: Caco-2, 72 h
How it was run: (§3)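 Adherent cells (2x10^4 cells/cm3) attached overnight, then were exposed to compound for 72 h. Medium was replaced with 5 mg/cm3 MTT, formazan was dissolved in DMSO and absorbance read at 595 nm. Percent growth was taken relative to untreated control minus background. GI50 came from a variable-slope log-inhibitor fit, as mean ± SD of three independent experiments in triplicate.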

Calf thymus DNA [3] = assay: Disruption of calf thymus DNA helix at 0.1, 0.3, 0.5, 0.7 compound to ds-polynucleotide ratio by CD-spectrophotometric method; format: nucleic-acid assay; details: Bos taurus; how it was run: as §1
Raji = assay: Growth inhibition of human Raji cells after 72 hrs by MTT assay; format: functional; how it was run: as §2
Calf thymus DNA [4] = assay: Binding affinity to calf thymus DNA assessed as change in melting temperature at 0.1 compound to ds-polynucleotide ratio by spectrophotometric method; format: nucleic-acid assay; details: Bos taurus
How it was run: (§4)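 Thermal melting of ct-DNA (sonicated, filtered) or polyA-polyU in Na cacodylate buffer, I = 0.05 mol dm-3, pH 7.0, at given r = [compound]/[polynucleotide]; polynucleotide as phosphate concentration. Tm from maximum of first derivative, checked by tangent method. ΔTm = Tm(complex) − Tm(free nucleic acid), average of at least two measurements, error ±0.5 °C.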

[5] = Growth inhibition of MDCK1 cells after 72 hrs by MTT assay; set-up: species or system Canis lupus familiaris; details: dog; how it was run: as §3
[6] = Solubility of the compound in DMSO; format: physicochemical
HeLa = assay: Growth inhibition of human HeLa cells after 72 hrs by MTT assay; format: functional; how it was run: as §3
[7] = Chemical stability in aqueous solution after several weeks; format: physicochemical; details: buffer
How it was run: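 Aqueous compound solutions were monitored for several weeks by UV-Vis absorbance at 220-900 nm. Linearity with concentration was checked up to 3.5 × 10^-5 mol dm-3, and spectra were recorded at 25–90 °C with reproducibility checked on cooling to 25 °C.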

Calf thymus DNA [8] = assay: Binding affinity to calf thymus DNA assessed as change in melting temperature at 0.5 compound to ds-polynucleotide ratio by spectrophotometric method; format: nucleic-acid assay; details: Bos taurus; how it was run: as §4
Calf thymus DNA [9] = assay: Binding affinity to calf thymus DNA assessed as change in melting temperature at 0.3 compound to ds-polynucleotide ratio by spectrophotometric method; format: nucleic-acid assay; details: Bos taurus; how it was run: as §4
[10] = Solubility of the compound in water; format: physicochemical
[11] = Binding affinity to polyA-polyU (unknown origin) major groove at 0.1, 0.3, 0.5, 0.7 compound to ds-polynucleotide ratio by CD-spectrophotometric method; how it was run: as §1
Calf thymus DNA [12] = assay: Binding affinity to calf thymus DNA by UV-vis spectrophotometric method; format: nucleic-acid assay; details: Bos taurus
How it was run: (§5)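 UV-Vis titration at room temperature in Na cacodylate buffer (I = 0.05 mol dm-3, pH 7.0). Portions of ct-DNA or polyA-polyU were added to a fixed compound concentration until saturation, with dilution correction. Polynucleotide was measured as phosphate. Ks and n were obtained by Scatchard analysis, together with the hypochromic change at the absorption maximum.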

K562 [13] = assay: Cell cycle arrest in human K562 cells assessed as decrease in cell levels at S phase at 10^-5 mol/dm'3 after 24 hrs by propidium iodide staining-based flow cytometric method; format: functional
K562 [14] = assay: Cell cycle arrest in human K562 cells assessed as decrease in cell levels at G2-M phase at 10^-5 mol/dm'3 after 24 hrs by propidium iodide staining-based flow cytometric method; format: functional
K562 [15] = assay: Cell cycle arrest in human K562 cells assessed as accumulation at sub-G0 phase at 10^-5 mol/dm'3 after 24 hrs by propidium iodide staining-based flow cytometric method; format: functional
Calf thymus DNA [16] = assay: Binding affinity to calf thymus DNA assessed as hypochromic effect by UV-vis spectrophotometric method; format: nucleic-acid assay; details: Bos taurus; how it was run: as §5
[17] = Binding affinity to polyA-polyU (unknown origin) assessed as change in melting temperature at 0.3 compound to ds-polynucleotide ratio by spectrophotometric method; how it was run: as §4
[18] = Binding affinity to polyA-polyU (unknown origin) by UV-vis spectrophotometric method; how it was run: as §5
[19] = Binding affinity to polyA-polyU (unknown origin) assessed as hypochromic effect by UV-vis spectrophotometric method; how it was run: as §5
[20] = Binding affinity to polyA-polyU (unknown origin) assessed as change in melting temperature at 0.1 compound to ds-polynucleotide ratio by spectrophotometric method; how it was run: as §4
[21] = Binding affinity to polyA-polyU (unknown origin) assessed as change in melting temperature at 0.5 compound to ds-polynucleotide ratio by spectrophotometric method; how it was run: as §4
K562 [22] = assay: Cell cycle arrest in human K562 cells assessed as accumulation at G0-G1 phase at 10^-5 mol/dm'3 after 24 hrs by propidium iodide staining-based flow cytometric method; format: functional
[23] = Induction of polyA-polyU (unknown origin) intercalation at 0.1, 0.3, 0.5, 0.7 compound to ds-polynucleotide ratio by CD-spectrophotometric method; how it was run: as §1

Compound | Activity (Calf thymus DNA [1]) | GI50 (K562 [2]) [µM] | GI50 (Caco-2) [µM] | Activity (Calf thymus DNA [3]) | GI50 (Raji) [µM] | ΔTm (Calf thymus DNA [4]) [°C] | GI50 (HeLa) [µM] | Stability [7] | ΔTm (Calf thymus DNA [8]) [°C] | ΔTm (Calf thymus DNA [9]) [°C] | solubility [10] [µM] | log Ks (Calf thymus DNA [12]) | Activity (Calf thymus DNA [16]) [%] | ΔTm [17] [°C] | log Ks [18] | Activity [19] [%] | ΔTm [20] [°C] | ΔTm [21] [°C] | GI50 at 72 h [5] [µM] | Activity (K562 [13]) | further results
N#Cc1ccc2nc(-c3ccc(OCCNc4ccnc5cc(Cl)ccc45)cc3)[nH]c2c1 | Active | 7.8 | 28.3 | Active | 5.2 | 3.96 | 56.6 | Stable | 2.6 | 2.58 | – | – | – | – | – | – | – | – | 22.1 | – | solubility [6]: 1000 µM (≈ 440 µg/mL)
Cl.Cl.Cl.N=C(NC1CCCC1)c1ccc(Oc2ccnc3cc(Cl)ccc23)cc1 | – | 18.8 | 13.5 | – | 19.7 | 1.35 | 48.6 | Stable | 1.51 | 1.43 | 1000 | – | – | 0.65 | – | – | 0.64 | 0.28 | 35 | Active | Activity (K562 [22]): Active; Activity (K562 [14]): Active
Cl.Cl.Clc1ccc2c(Oc3ccc(-c4nc5ccc(C6=NCCCN6)cc5[nH]4)cc3)ccnc2c1 | Active | 21.6 | 34.5 | – | 50.5 | 3.3 | 64.4 | Stable | 3.89 | 3.31 | 1000 | 6.96 | 25.5 | 1.98 | 7.29 | 15.5 | 2.84 | 1.82 | 67.1 | – | Activity [23]: Active

Now from value to molecule, other results behind:

Activity (Calf thymus DNA [1]) | GI50 (K562 [2]) [µM] | GI50 (Caco-2) [µM] | Activity (Calf thymus DNA [3]) | GI50 (Raji) [µM] | ΔTm (Calf thymus DNA [4]) [°C] | GI50 (HeLa) [µM] | Stability [7] | ΔTm (Calf thymus DNA [8]) [°C] | ΔTm (Calf thymus DNA [9]) [°C] | solubility [10] [µM] | log Ks (Calf thymus DNA [12]) | Activity (Calf thymus DNA [16]) [%] | ΔTm [17] [°C] | log Ks [18] | Activity [19] [%] | ΔTm [20] [°C] | ΔTm [21] [°C] | Compound | GI50 at 72 h [5] [µM] | Activity (K562 [13]) | further results
Active | 15.1 | > 100 | Active | 28.5 | 4.31 | > 100 | Stable | 8.67 | 8.15 | 1000 | 6.51 | 32.2 | 0.75 | 7.02 | 26 | 1.24 | – | CC(C)CNC(=N)c1ccc2nc(-c3ccc(OCCNc4ccnc5cc(Cl)ccc45)cc3)[nH]c2c1.Cl.Cl.Cl | 94.1 | Active | Activity [11]: Active; Activity (K562 [14]): Active; Activity (K562 [15]): Active
Active | 11.4 | > 100 | Active | 17.1 | 3.71 | > 100 | Stable | 7.8 | 7.8 | 1000 | 6.29 | 24.4 | 1.14 | 6.81 | 49.7 | 3.02 | 4.67 to 35.4 | Cl.Cl.Cl.N=C(NC1CCCC1)c1ccc2nc(-c3ccc(OCCNc4ccnc5cc(Cl)ccc45)cc3)[nH]c2c1 | 99.2 | Active | Activity [11]: Active
Active | 69 | 53.3 | – | 48.2 | 1.07 | 51.3 | Stable | 2.24 | 1.75 | 1000 | 7.87 | 60 | 1.32 | 5.36 | 26.8 | -0.44 | 0.43 | CC(C)NC(=N)c1ccc2nc(-c3ccc(Oc4ccnc5cc(Cl)ccc45)cc3)[nH]c2c1.Cl.Cl.Cl | 61.8 | – | Activity [23]: Active
